From ChEMBL document CHEMBL4261564, “Studies on enantioselectivity of chiral 4-acetylamino-6-alkyloxy-2-alkylthiopyrimidines acting as antagonists of the human A3 adenosine receptor” (Medchemcomm, 2018)

Tests used:
Adenosine receptor A3 [1] = molecular target: T1, Adenosine receptor A3 (Homo sapiens, UniProt P0DMS8); test: Displacement of [3H]NECA from recombinant human adenosine A3 receptor expressed in CHO cell membranes measured after 180 mins
T1 sequence (P0DMS8 whole entry): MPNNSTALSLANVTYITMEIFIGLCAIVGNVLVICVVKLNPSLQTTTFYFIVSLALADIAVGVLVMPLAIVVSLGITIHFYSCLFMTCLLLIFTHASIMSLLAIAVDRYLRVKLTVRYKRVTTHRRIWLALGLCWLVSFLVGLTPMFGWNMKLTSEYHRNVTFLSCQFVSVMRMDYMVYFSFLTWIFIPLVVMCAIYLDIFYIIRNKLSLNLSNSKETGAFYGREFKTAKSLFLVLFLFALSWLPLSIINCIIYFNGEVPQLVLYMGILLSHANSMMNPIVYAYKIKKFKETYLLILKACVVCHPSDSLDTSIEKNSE

Adenosine receptor A3 [2] = molecular target: T1, Adenosine receptor A3; test: Antagonist activity at recombinant human adenosine A3 receptor expressed in CHO cells assessed as reduction in Cl-IB-MECA-induced inhibition of forskolin-stimulated [3H]cAMP accumulation preincubated for 10 mins followed by Cl-IB-MECA addition measured after 30 mins by liquid scintillation counting method; type: functional, cell-based
In short: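 A3 AR CHO cells are plated at about 30,000 per well and used 24 h later. They are preincubated 15 min at 37 °C in DMEM containing ADA 1 U/mL and Ro20-1724 20 µM. Compound is added 10 min before Cl-IB-MECA, with 1 µM forskolin present. The reaction is stopped with 0.4 N HCl and neutralised with KOH. cAMP is measured by competitive binding of [3H]cAMP (2 nM) to bovine adrenal binding protein for 150 min at 0 °C, then filtered and counted by scintillation.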

Adenosine receptor A1 = molecular target: T2, Adenosine receptor A1 (Homo sapiens, UniProt P30542); test: Displacement of [3H]DPCPX from human adenosine A1 receptor expressed in CHO cell membranes after 180 mins
T2 sequence (P30542 whole entry): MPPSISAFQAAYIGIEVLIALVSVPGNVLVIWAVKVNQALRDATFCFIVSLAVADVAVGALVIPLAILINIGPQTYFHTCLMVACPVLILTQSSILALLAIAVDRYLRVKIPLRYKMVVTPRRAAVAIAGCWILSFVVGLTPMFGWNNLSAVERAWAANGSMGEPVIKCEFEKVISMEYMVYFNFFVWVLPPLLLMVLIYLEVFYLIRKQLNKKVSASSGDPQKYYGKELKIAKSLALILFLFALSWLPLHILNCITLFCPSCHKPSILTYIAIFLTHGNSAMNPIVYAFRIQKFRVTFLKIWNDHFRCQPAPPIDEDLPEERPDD
In short: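 Membranes (30 µg protein) are incubated with 3 nM [3H]DPCPX at 25 °C in Tris-HCl 50 mM, MgCl2 2 mM, ADA 2 U/mL, pH 7.4. Six test concentrations are used, and nonspecific binding is set with 50 µM R-PIA. The Kd of 3 nM is used for Ki. Values are the mean of at least three experiments, each in duplicate.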

Adenosine receptor A2b = molecular target: T3, Adenosine receptor A2b (Homo sapiens, UniProt P29275); test: Displacement of [3H]NECA from recombinant human adenosine A2B receptor expressed in CHO cell membranes measured after 180 mins
T3 sequence (P29275 whole entry): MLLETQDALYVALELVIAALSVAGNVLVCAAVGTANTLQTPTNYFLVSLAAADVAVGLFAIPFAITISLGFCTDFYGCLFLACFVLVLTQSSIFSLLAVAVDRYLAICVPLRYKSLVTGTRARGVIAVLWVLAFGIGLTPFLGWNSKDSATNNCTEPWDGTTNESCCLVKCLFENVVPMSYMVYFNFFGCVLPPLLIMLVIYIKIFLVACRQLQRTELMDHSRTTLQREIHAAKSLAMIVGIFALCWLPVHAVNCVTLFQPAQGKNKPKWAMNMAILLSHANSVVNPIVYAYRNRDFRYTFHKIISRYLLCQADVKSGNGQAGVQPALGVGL

Adenosine receptor A2a = Adenosine receptor A2a (Homo sapiens, UniProt P29274); test: Displacement of [3H]NECA from recombinant human adenosine A2A receptor expressed in CHO cell membranes measured after 90 mins
Sequence of Adenosine receptor A2a (P29274 whole entry): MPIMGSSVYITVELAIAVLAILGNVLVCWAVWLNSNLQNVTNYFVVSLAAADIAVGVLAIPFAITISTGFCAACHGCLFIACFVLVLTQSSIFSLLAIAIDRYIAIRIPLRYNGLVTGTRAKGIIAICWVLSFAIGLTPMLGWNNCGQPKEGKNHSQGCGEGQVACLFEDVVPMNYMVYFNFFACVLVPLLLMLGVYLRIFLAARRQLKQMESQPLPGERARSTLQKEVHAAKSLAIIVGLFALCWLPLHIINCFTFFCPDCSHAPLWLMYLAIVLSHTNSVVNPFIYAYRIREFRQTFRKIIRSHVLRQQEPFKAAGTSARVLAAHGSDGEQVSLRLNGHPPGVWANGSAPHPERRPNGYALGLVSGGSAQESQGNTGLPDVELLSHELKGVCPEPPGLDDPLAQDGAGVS

| Ki (Adenosine receptor A3 [1]) | IC50 (Adenosine receptor A3 [2]) | Ki (Adenosine receptor A1) | Ki (Adenosine receptor A2b) | Ki (Adenosine receptor A2a) | SMILES |
| --- | --- | --- | --- | --- | --- |
| 1390 nM | – | – | – | – | CC[C@@H](C)Oc1cc(NC(C)=O)nc(SCc2ccccc2)n1 |
| 440 nM | 428 nM | – | – | – | CCCOc1cc(NC(C)=O)nc(S[C@@H](C)c2ccccc2)n1 |
| 183 nM | 153 nM | – | – | – | CC[C@H](C)Oc1cc(NC(C)=O)nc(SCc2ccccc2)n1 |
| 1.7 nM | – | – | – | – | CCCSc1nc(NC(C)=O)cc(O[C@H](C)c2ccccc2)n1 |
| 0.5 nM | 7.9 nM | – | – | – | CCCSc1nc(NC(C)=O)cc(O[C@@H](C)c2ccccc2)n1 |
| 580 nM | – | > 1000 nM | > 1000 nM | > 1000 nM | CCCOc1cc(NC(C)=O)nc(SC(C)c2ccccc2)n1 (racemic) |
| 195 nM | – | > 1000 nM | > 1000 nM | > 1000 nM | CCC(C)Oc1cc(NC(C)=O)nc(SCc2ccccc2)n1 (racemic) |
| 737 nM | – | – | – | – | CCCOc1cc(NC(C)=O)nc(S[C@H](C)c2ccccc2)n1 |
| 0.6 nM | – | > 1000 nM | > 1000 nM | > 1000 nM | CCCSc1nc(NC(C)=O)cc(OC(C)c2ccccc2)n1 (racemic) |
